SMILES strings stand for the structures.

What all share (type): functional, cell-based
The test system of one test is A-375. Briefly: Cytotoxicity against human A375 cells assessed as cell viability after 48 hrs by MTT assay. The following applies: A-375, 48 h. Summed up:
(§1)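 Cells were trypsinized, seeded in 96-well plates at 2 × 10³ cells/well and grown for 24 h. Medium was then replaced with compound solutions (in DMSO, range from 0.1) for 48 h, and viability was read by MTT. Cancer lines were grown in RPMI 1640 + 10% FCS. IC50 from 3 independent experiments, each in triplicate.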

For another test, the system named is HepG2. Briefly: Cytotoxicity against human HepG2 cells assessed as cell viability after 48 hrs by MTT assay. The following applies: HepG2, 48 h. In a few lines: as §1
Another test deals with NCI-H460. The experiment in a line: Cytotoxicity against human NCI-H460 cells assessed as cell viability after 48 hrs by MTT assay. The following applies: NCI-H460, 48 h. Summed up:
as §1
A general note: Tetrazolium dyes change colour on reduction, which living cells bring about.

A further test concerns MGC-803. The experiment in a line: Cytotoxicity against human MGC803 cells assessed as cell viability after 48 hrs by MTT assay. The conditions noted are these: MGC-803, 48 h. In a few lines:
as §1

In general, IC50 refers to the concentration needed to halve the response being measured. Turning to `COc1cc2nc(/C=C/c3ccc4c(c3)OCO4)n(CCCN(C)C)c(=O)c2cc1OC`, in the test with A-375, the 50% inhibitory concentration (IC50) was above 20 µM.
For the compound `CN(C)CCCn1c(/C=C/c2cccc([N+](=O)[O-])c2)nc2cc(Cl)ccc2c1=O`, the IC50 in the test with HepG2 is 6.13 µM; in the test with NCI-H460 it was 5.83 µM; in the test on MGC-803, 4.14 µM; with A-375 it was 14 µM.
For `CN(C)CCCn1c(/C=C/c2ccc(F)cc2)nc2ccccc2c1=O` the same measures were above 20 µM, above 20 µM, above 20 µM and above 20 µM.
Regarding `CN(C)CCn1c(/C=C/c2ccc([N+](=O)[O-])cc2)nc2ccccc2c1=O`, the IC50 in the test on HepG2, with NCI-H460, in the test with MGC-803 and with A-375 was above 20 µM throughout.
Regarding `CN(C)CCCn1c(/C=C/c2ccccc2Br)nc2cc(Cl)ccc2c1=O`, the IC50 stood at 8.1 µM in the test with HepG2, 7.49 µM with NCI-H460, 12.6 µM with MGC-803 and 13.1 µM in the test with A-375.
The matching figures for `CN(C)CCCn1c(/C=C/c2ccc([N+](=O)[O-])cc2)nc2cc(Cl)ccc2c1=O`: 7.41 µM, 5.55 µM, 8.28 µM and 10.3 µM.
On to `CN(C)CCn1c(/C=C/c2ccc(Cl)cc2Cl)nc2ccccc2c1=O`, for which the 50% inhibitory concentration (IC50) in the test with HepG2, with NCI-H460, in the test with MGC-803 and with A-375 was above 20 µM each time.
For the compound `CCCCn1c(/C=C/c2ccccc2Br)nc2ccccc2c1=O`, the half-inhibitory concentration (IC50) in the test with HepG2, in the test with NCI-H460, in the test with MGC-803 and in the test on A-375 was above 20 µM each time.
Turning to `COc1cc2nc(/C=C/c3cccc([N+](=O)[O-])c3)n(CCCN(C)C)c(=O)c2cc1OC`, the 50% inhibitory concentration (IC50) with A-375 was above 20 µM.
Consider `CCCCn1c(/C=C/c2ccc3c(c2)OCO3)nc2ccccc2c1=O`, for which the IC50 in the test on HepG2, with NCI-H460, with MGC-803 and with A-375 was above 20 µM each time.
Turning to `CN(C)CCCn1c(/C=C/c2ccc3c(c2)OCO3)nc2cc(Cl)ccc2c1=O`, the 50% inhibitory concentration (IC50) with HepG2, with NCI-H460, in the test with MGC-803 and with A-375 was above 20 µM each time.
For `CCCCn1c(/C=C/c2ccc([N+](=O)[O-])cc2)nc2ccccc2c1=O`, the 50% inhibitory concentration (IC50) with HepG2, in the test on NCI-H460, in the test on MGC-803 and in the test on A-375 was above 20 µM in each case.
Turning to `CN(C)CCn1c(/C=C/c2ccc3c(c2)OCO3)nc2ccccc2c1=O`, the IC50 in the test with HepG2, in the test with NCI-H460, with MGC-803 and in the test with A-375 was above 20 µM in each case.
Turning to `CN(C)CCCn1c(/C=C/c2ccc(Cl)cc2)nc2cc(Cl)ccc2c1=O`, the half-inhibitory concentration (IC50) with HepG2 worked out at 6.43 µM; with NCI-H460 it was 7.72 µM; in the test with MGC-803, 6.88 µM; in the test with A-375, 14.1 µM.
As for `CN(C)CCn1c(/C=C/c2cccc([N+](=O)[O-])c2)nc2ccccc2c1=O`, the IC50 with HepG2, with NCI-H460, in the test with MGC-803 and in the test on A-375 was above 20 µM throughout.
For `COc1cc2nc(/C=C/c3ccccc3Br)n(CCCN(C)C)c(=O)c2cc1OC`, the IC50 with A-375 was above 20 µM.
As to `CN(C)CCn1c(/C=C/c2ccc(Cl)cc2)nc2ccccc2c1=O`, the 50% inhibitory concentration (IC50) in the test on HepG2, in the test with NCI-H460, in the test with MGC-803 and in the test with A-375 was above 20 µM each time.
`CN(C)CCCn1c(/C=C/c2ccc(Cl)cc2)nc2ccccc2c1=O`: the IC50 in the test with HepG2, with NCI-H460, in the test with MGC-803 and in the test on A-375 was above 20 µM in each case.
On to `CCCCn1c(/C=C/c2cccc(O)c2)nc2ccccc2c1=O`, for which the half-inhibitory concentration (IC50) with HepG2, in the test with NCI-H460, with MGC-803 and in the test on A-375 was above 20 µM in each case.
Consider `CN(C)CCCn1c(/C=C/c2ccc(Cl)cc2Cl)nc2cc(Cl)ccc2c1=O`, for which the concentration for half-maximal inhibition (IC50) in the test with HepG2 turned out to be 8.58 µM; with NCI-H460, 13.3 µM; with MGC-803, 5.75 µM; in the test on A-375, 12.9 µM.
Regarding `COc1ccc(/C=C/c2nc3cc(OC)c(OC)cc3c(=O)n2CCCN(C)C)cc1OC`, in the test with A-375, the IC50 is above 20 µM.
In the case of `CCCCn1c(/C=C/c2ccc(Cl)cc2Cl)nc2ccccc2c1=O`, the IC50 with HepG2, in the test on NCI-H460, with MGC-803 and with A-375 was above 20 µM each time.
With `CN(C)CCn1c(/C=C/c2ccc(F)cc2)nc2ccccc2c1=O`, the IC50 in the test on HepG2, in the test on NCI-H460, in the test with MGC-803 and in the test on A-375 was above 20 µM in each case.
Regarding `CCCCn1c(/C=C/c2ccc(Cl)cc2)nc2ccccc2c1=O`, the IC50 in the test on HepG2, in the test on NCI-H460, in the test on MGC-803 and in the test with A-375 was above 20 µM in each case.
For the compound `CN(C)CCn1c(/C=C/c2cccc(O)c2)nc2ccccc2c1=O`, the IC50 in the test with HepG2, with NCI-H460, with MGC-803 and in the test on A-375 was above 20 µM throughout.
With `CCCCn1c(/C=C/c2ccc(F)cc2)nc2ccccc2c1=O`, the IC50 with HepG2, in the test on NCI-H460, with MGC-803 and with A-375 was above 20 µM throughout.
Consider `CN(C)CCCn1c(/C=C/c2ccccc2Br)nc2ccccc2c1=O`, for which the half-inhibitory concentration (IC50) was determined as 5.06 µM in the test on HepG2, 6.54 µM with NCI-H460, 14.6 µM with MGC-803 and 8.41 µM with A-375.
`COc1cc2nc(/C=C/c3cccc(O)c3)n(CCCN(C)C)c(=O)c2cc1OC`: in the test on A-375, the half-maximal inhibitory concentration (IC50) was above 20 µM.
Regarding `CN(C)CCCn1c(/C=C/c2ccc(F)cc2)nc2cc(Cl)ccc2c1=O`, the IC50 in the test on HepG2, in the test on NCI-H460, with MGC-803 and with A-375 was above 20 µM each time.
`CN(C)CCn1c(/C=C/c2ccccc2Br)nc2ccccc2c1=O`: the half-maximal inhibitory concentration (IC50) in the test with HepG2, in the test on NCI-H460, in the test with MGC-803 and with A-375 was above 20 µM throughout.
Take `COc1cc2nc(/C=C/c3ccc([N+](=O)[O-])cc3)n(CCCN(C)C)c(=O)c2cc1OC`: in the test with A-375, the IC50 is above 20 µM.
With `CCCCn1c(/C=C/c2ccc(OC)c(OC)c2)nc2ccccc2c1=O`, the half-maximal inhibitory concentration (IC50) in the test on HepG2, with NCI-H460, in the test with MGC-803 and in the test with A-375 was above 20 µM in each case.
With `COc1cc2nc(/C=C/c3ccc(Cl)cc3Cl)n(CCCN(C)C)c(=O)c2cc1OC`, the IC50 was 6.45 µM in the test with HepG2, 6.37 µM in the test with NCI-H460, 5.92 µM in the test with MGC-803 and 12.7 µM with A-375.
Turning to `CN(C)CCCn1c(/C=C/c2cccc(O)c2)nc2cc(Cl)ccc2c1=O`, the IC50 is above 20 µM with HepG2, 10.5 µM with NCI-H460, above 20 µM in the test on MGC-803 and above 20 µM in the test with A-375.
Turning to `COc1ccc(/C=C/c2nc3ccccc3c(=O)n2CCN(C)C)cc1OC`, the IC50 in the test on HepG2, in the test with NCI-H460, with MGC-803 and in the test on A-375 was above 20 µM in each case.
For the compound `CN(C)CCCn1c(/C=C/c2cccc(O)c2)nc2ccccc2c1=O`, the half-inhibitory concentration (IC50) in the test with HepG2 is 6.1 µM; with NCI-H460, above 20 µM; in the test on MGC-803, above 20 µM; with A-375 it was above 20 µM.

Values taken from ChEMBL document CHEMBL3414503, “Distinct novel quinazolinone exhibits selective inhibition in MGC-803 cancer cells by dictating mutant p53 function” (Eur J Med Chem, 2015).
